Measurements of several laboratories.
Target: MAP kinase-interacting serine/threonine-protein kinase 2 (MKNK2, Homo sapiens, UniProt Q9HBH9)

| SMILES | assay | conditions | endpoint | result |
| --- | --- | --- | --- | --- |
| C1=C/COCc2cc(ccc2OCCN2CCCC2)Nc2nccc(n2)-c2cccc(c2)COC/1 | binding | 0.1 µM | remaining binding | 59% |
| CO[C@@H]1[C@H](N(C)C(=O)c2ccccc2)C[C@H]2O[C@]1(C)n1c3ccccc3c3c4c(c5c6ccccc6n2c5c31)C(=O)NC4 | enzyme activity, inhibitor | 1 µM | inhibition | 30% |
| CN1CCN(C(=O)c2ccc(NC(=O)Nc3ccc(N(C)c4ccnc(Nc5ccc(CS(C)(=O)=O)cc5)n4)cc3)cc2)CC1 | binding, competition with immobilised ligand | 1 µM | remaining binding | 4.2% |
| CC(C)S(=O)(=O)c1ccc2nccc(Nc3ccc4sc(C5CCCC5)nc4c3)c2c1 | enzyme activity, inhibitor | 1 µM | activity vs control | 101% |
| CCCCC(=O)Nc1ccc(-c2ccc3ncn(CCC)c(=O)c3c2)cn1 | binding, competition with immobilised ligand | 0.5 µM | remaining binding | 100% |
| COc1ccc2oc(-c3ccc4nc(N)oc4c3)c/c(=N\c3ccccc3NC(=O)CCN)c2c1 | binding | 1 µM | remaining binding | 93% |
| Cc1ccc(NC(=O)c2ccnc(C(F)(F)F)c2)cc1-c1cc(OCCO)nc(N2CCOCC2)c1 | binding, competition with immobilised ligand | 1 µM | remaining binding | 79% |
| N#Cc1ccc(NC(=O)Nc2ccccc2)cc1 | cell-free assay, competition with immobilised ligand | 25 µM | remaining binding | 46% |
| C=CC(=O)N1CCC([C@@H]2CCNc3c(C(N)=O)c(-c4ccc(Oc5ccccc5)cc4)nn32)CC1 | enzyme activity, inhibitor | 1 µM | inhibition | 22% |
